The values that follow come from ChEMBL document CHEMBL4152379, “Discovery of Pyrrolidine Sulfonamides as Selective and Orally Bioavailable Antagonists of Transient Receptor Potential Vanilloid-4 (TRPV4)” (J Med Chem, 2018).

The nature of data set [1]: Aqueous solubility of the compound. The data set is classed as physicochemical. The note with it: buffer.
A short description of data set [2]: Clearance in iv dosed Sprague-Dawley rat. The data set is classed as ADME, organism-based. The note with it: in vivo. In short, it runs like this: (§1)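 Male Sprague-Dawley rats with femoral vein, femoral artery and gastric catheters; noncrossover design, 2 rats per route; cassette dosing of up to five compounds. i.v. target 1 mg/kg in 5% DMSO/20% Cavitron (pH 4), infused over 30 min. Oral gastric bolus target 2 mg/kg in 5% DMSO/6% Cavitron (pH 4). Plasma sampled to 24 h and measured by HPLC−MS/MS. Noncompartmental analysis; F from dose-normalized AUC(0−∞) relative to mean i.v. AUC.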

The species entered for data set [3] is Rattus norvegicus. Put plainly: Unbound clearance in Sprague-Dawley rat. The data set is classed as ADME, organism-based. The conditions noted are these: in vivo.
Data set [4] can be described thus: MRT in iv dosed Sprague-Dawley rat. The data set is classed as ADME, organism-based. The note with it: in vivo. In short, it runs like this: as §1
The nature of data set [5]: Oral bioavailability in Sprague-Dawley rat. It counts as ADME, organism-based. The conditions noted are these: in vivo. The procedure, abridged:
as §1

Data set [6] can be described thus: Fraction unbound in Sprague-Dawley rat plasma. It counts as ADME, cell-free.
Data set [7] deals with Transient receptor potential cation channel subfamily A member 1 (Homo sapiens, UniProt O75762). Put plainly: Inhibition of TRPA1 (unknown origin).
Chain of Transient receptor potential cation channel subfamily A member 1 (O75762 whole entry): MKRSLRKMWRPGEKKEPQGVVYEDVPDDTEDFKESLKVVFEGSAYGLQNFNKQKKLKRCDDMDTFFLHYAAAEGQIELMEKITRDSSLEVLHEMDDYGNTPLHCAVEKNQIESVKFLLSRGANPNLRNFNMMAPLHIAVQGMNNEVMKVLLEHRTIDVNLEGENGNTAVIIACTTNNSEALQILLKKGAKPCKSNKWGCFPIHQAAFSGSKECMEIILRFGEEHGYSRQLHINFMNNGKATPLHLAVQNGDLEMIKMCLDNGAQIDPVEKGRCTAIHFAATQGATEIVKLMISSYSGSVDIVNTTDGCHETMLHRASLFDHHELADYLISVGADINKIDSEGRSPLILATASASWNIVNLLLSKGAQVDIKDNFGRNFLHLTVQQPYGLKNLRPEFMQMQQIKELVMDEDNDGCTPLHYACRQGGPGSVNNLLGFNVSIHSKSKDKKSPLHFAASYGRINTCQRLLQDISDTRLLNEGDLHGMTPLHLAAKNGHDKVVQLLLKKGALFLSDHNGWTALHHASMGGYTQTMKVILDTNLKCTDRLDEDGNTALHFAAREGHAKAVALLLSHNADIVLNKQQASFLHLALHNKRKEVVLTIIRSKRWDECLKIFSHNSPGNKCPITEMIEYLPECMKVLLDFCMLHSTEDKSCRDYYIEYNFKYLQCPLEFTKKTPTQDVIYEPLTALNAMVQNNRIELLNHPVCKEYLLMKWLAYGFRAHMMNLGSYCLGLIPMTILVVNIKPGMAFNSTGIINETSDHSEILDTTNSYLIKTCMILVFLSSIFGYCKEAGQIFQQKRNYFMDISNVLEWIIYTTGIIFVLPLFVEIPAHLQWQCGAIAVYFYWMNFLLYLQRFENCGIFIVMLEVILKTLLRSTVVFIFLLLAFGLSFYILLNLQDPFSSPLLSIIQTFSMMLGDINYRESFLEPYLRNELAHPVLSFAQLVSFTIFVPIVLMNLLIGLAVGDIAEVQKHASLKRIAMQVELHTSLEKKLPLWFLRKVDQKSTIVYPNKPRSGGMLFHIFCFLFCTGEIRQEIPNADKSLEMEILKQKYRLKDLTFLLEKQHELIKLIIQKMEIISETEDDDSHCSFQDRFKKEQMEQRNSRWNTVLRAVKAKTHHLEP
The target of data set [8] is Transient receptor potential cation channel subfamily V member 1 (Homo sapiens, UniProt Q8NER1). The data set can be described thus: Inhibition of TRPV1 (unknown origin).
Chain of Transient receptor potential cation channel subfamily V member 1 (Q8NER1 whole entry): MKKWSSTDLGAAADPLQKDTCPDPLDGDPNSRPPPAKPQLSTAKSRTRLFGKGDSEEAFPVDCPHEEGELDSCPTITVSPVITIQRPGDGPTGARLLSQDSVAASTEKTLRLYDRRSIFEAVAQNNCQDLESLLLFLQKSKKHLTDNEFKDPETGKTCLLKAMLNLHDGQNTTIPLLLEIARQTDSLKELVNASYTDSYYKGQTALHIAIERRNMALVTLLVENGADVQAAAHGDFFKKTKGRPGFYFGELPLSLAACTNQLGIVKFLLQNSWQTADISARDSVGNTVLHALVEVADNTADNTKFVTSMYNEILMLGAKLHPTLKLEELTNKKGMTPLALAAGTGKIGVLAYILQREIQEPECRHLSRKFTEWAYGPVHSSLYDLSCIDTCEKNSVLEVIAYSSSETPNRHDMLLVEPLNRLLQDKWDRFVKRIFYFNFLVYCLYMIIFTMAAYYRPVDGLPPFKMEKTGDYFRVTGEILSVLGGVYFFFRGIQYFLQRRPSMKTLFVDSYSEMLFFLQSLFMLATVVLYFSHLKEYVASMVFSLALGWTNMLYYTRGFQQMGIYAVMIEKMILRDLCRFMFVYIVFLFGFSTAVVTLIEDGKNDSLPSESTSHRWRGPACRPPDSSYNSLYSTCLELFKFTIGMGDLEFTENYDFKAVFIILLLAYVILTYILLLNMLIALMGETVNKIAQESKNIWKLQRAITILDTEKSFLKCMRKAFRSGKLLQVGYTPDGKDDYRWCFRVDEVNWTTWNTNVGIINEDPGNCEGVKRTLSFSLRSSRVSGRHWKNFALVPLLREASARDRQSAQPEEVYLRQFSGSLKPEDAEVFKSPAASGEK
Data set [9] addresses Transient receptor potential cation channel subfamily M member 4 (Homo sapiens, UniProt Q8TD43). Put plainly: Inhibition of TRPM4 (unknown origin).
Data set [10] has as its target Transient receptor potential cation channel subfamily M member 8 (Homo sapiens, UniProt Q7Z2W7). Put plainly: Inhibition of TRPM8 (unknown origin).
Data set [11] deals with T1, Short transient receptor potential channel 6 (Homo sapiens, UniProt Q9Y210).
T1 sequence (Q9Y210 whole entry): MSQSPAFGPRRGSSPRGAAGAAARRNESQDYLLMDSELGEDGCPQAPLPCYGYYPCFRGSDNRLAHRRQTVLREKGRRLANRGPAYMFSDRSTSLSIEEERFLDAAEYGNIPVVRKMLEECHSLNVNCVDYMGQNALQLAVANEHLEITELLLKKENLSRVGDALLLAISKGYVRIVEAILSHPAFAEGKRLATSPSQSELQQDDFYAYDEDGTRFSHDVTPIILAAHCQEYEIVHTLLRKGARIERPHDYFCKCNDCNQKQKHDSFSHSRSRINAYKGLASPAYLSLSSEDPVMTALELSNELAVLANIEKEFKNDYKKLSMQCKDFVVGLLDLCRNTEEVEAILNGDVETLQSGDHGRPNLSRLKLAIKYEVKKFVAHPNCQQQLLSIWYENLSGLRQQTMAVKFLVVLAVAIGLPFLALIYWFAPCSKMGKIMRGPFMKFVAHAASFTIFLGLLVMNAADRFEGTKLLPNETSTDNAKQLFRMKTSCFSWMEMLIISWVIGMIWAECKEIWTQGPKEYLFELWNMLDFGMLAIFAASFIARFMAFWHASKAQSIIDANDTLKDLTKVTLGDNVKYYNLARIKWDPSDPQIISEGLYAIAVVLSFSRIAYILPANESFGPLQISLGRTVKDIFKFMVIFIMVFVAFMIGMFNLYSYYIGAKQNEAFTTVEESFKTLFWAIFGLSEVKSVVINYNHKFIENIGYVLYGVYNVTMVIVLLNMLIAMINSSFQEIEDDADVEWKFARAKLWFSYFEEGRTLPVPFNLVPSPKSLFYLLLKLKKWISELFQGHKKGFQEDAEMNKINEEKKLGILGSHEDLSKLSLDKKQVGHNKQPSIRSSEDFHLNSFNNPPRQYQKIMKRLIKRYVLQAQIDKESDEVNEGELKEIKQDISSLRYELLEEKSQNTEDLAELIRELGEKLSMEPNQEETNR
The data set can be described thus: Inhibition of TRPC6 (unknown origin).

A short description of data set [12]: Lipophilicity, log D of the compound by chromatography. The data set is classed as physicochemical.
The target of data set [13] is Transient receptor potential cation channel subfamily V member 4 (Homo sapiens, UniProt Q9HBA0). The data set can be described thus: Antagonist activity at human TRPV4 expressed in BHK/AC9 or HEK MSR2 cells assessed as inhibition of GSK634775-induced Ca2+ flux pre-incubated for 10 mins before agonist addition by FLIPR assay.
Chain of Transient receptor potential cation channel subfamily V member 4 (Q9HBA0 whole entry): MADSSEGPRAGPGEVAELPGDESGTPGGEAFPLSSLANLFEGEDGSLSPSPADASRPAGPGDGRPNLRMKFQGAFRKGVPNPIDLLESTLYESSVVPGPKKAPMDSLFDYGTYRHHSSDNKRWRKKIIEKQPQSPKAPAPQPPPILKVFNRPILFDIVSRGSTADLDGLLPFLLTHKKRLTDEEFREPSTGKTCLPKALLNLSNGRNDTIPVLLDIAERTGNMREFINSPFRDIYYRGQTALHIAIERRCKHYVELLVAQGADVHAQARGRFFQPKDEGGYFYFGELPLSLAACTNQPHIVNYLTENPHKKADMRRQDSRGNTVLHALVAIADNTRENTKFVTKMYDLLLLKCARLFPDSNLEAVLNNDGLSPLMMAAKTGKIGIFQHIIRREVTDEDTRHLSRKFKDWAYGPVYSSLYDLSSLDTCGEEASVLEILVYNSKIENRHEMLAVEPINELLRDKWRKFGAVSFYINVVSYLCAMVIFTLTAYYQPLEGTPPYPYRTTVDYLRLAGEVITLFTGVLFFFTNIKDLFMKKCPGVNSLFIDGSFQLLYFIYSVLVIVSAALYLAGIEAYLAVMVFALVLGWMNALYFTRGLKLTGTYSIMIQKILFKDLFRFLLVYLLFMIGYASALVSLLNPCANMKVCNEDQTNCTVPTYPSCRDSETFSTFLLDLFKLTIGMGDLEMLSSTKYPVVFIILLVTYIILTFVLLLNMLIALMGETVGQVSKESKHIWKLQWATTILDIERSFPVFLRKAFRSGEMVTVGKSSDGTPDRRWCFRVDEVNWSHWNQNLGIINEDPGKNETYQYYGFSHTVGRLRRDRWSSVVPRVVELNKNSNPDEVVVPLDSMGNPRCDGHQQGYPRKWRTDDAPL

Converted amounts (≈) assume the structure as drawn.

Broadly, the solubility is how much of the substance goes into solution per volume. Low readings indicate a poorly soluble substance, high ones a readily soluble substance. For orientation: clearance means the volume of plasma or blood freed of the substance per unit of time. A word on the MRT: it is the average time that molecules of a dose stay in the body. By bioavailability is commonly meant dose-corrected exposure relative to a reference, in per cent. In general, fraction unbound refers to free concentration divided by total concentration. For orientation: IC50 means the point on the concentration scale where inhibition reaches its midpoint. In general, chromatographic logD refers to a lipophilicity value derived from retention on a column. The low end stands for lower lipophilicity, the high end for higher lipophilicity.

Chain of Transient receptor potential cation channel subfamily M member 4 (Q8TD43 whole entry): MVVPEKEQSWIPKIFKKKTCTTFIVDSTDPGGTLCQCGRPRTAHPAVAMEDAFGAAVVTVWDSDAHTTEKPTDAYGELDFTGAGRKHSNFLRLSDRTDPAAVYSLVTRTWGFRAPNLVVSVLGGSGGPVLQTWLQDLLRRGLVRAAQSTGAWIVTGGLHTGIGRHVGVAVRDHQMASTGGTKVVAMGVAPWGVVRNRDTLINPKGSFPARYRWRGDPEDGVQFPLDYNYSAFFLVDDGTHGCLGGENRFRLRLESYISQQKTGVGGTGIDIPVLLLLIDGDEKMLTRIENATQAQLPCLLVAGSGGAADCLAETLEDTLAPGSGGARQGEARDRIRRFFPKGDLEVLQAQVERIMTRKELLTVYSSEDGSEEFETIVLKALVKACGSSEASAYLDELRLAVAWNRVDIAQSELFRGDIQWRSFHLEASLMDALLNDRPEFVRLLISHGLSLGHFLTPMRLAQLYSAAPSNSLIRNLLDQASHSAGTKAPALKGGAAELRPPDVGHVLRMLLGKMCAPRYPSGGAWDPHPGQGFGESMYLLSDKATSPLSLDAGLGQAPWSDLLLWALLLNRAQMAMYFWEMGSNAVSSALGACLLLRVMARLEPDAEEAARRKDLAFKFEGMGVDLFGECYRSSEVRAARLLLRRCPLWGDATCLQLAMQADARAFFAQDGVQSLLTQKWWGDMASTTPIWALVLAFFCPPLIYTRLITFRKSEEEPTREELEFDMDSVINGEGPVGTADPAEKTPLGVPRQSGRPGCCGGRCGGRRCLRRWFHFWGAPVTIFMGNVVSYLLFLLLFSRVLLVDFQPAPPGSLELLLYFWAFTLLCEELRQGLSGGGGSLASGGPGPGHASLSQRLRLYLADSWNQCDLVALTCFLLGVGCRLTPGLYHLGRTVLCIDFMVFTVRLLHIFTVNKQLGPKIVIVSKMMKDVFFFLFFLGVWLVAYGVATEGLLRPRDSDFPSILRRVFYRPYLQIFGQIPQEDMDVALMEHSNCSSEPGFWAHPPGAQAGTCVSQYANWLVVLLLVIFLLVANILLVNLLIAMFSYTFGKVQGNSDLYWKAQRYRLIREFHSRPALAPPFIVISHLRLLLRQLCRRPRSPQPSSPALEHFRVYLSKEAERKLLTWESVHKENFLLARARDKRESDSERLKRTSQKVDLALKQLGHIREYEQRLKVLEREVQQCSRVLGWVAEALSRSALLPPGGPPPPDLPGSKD

In data set [1], `N#Cc1ccc(O[C@H]2CN(S(=O)(=O)c3ccc(Cl)cc3Cl)C[C@@]2(O)CO)cc1F` registered a solubility of 360 µM (≈ 166 µg/mL). The compound also registered a clearance in data set [2] of 58 mL/min/kg. The CL free in data set [3] came to 966 mL/min/kg. In addition, in data set [4], the MRT was 54 min. Also, the bioavailability in data set [5] was found to be 35%. Besides, the fraction unbound in data set [6] was determined as 0.059. For the same compound, the IC50 is above 10 µM in data set [7]; above 10 µM in data set [8]; above 10 µM in data set [9]; above 10 µM in data set [10]; above 10 µM in data set [11]; 0.0025 µM in data set [13]. The compound also registered a chromatographic logD in data set [12] of 4.6.
